Measured values published in PubChem BioAssay AID635 (SRMLSC, 2007).

Tested on: E. coli BW25113 growth inhibition, OD615
Assay: growth inhibition of wild-type E. coli BW25113 pool, dose response, OD615 (AID 635);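 also: growth measured after 20 h with compound at 37 °C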
Settings: pooled mutant strains
Summary of the method: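 Material: Keio BW25113 knockout pool, 1,275 strains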

How did the IC50 turn out when `CCC(=O)N1CCN(c2cc3c(cc2F)c(=O)c(C(=O)O)cn3CC)CC1` was run?
The IC50 was 4.01 µM.

For `CCn1cc(C(=O)O)c(=O)c2cc(F)c(N3CCN(C(=O)Nc4ccccc4)CC3)cc21`, which IC50 is on record?
Its IC50 is 4.05 µM.

For `COc1c(N2CCNC(C)C2)c(F)cc2c(=O)c(C(=O)O)cn(C3CC3)c12` (centres undefined), which IC50 is on record?
The IC50 was under 0.195 µM.

For `COc1cc(Cc2cnc(N)nc2N)cc(OC)c1OC`, which IC50 is on record?
The IC50 was 0.595 µM.

With `O=c1ccsn1Cc1ccccc1` as the compound, how does the IC50 read?
The IC50 was 34.6 µM.

With `CCn1cc(C(=O)NCc2ccc3c(c2)OCO3)c(=O)c2cc(F)c(N3CCN(C)CC3)cc21` as the compound, how does the IC50 read?
Its IC50 is 28.6 µM.

Which IC50 does the source give for `c1ccc(-c2cccc(-c3ccccn3)n2)nc1` here?
The IC50 was 41.8 µM.

How did the IC50 turn out when `CO[C@@]1(NC(=O)Cc2cccs2)C(=O)N2C(C(=O)O)=C(COC(N)=O)CS[C@@H]21` was run?
Its IC50 is 9.78 µM.

`CCCCNc1cc(C)nc(NCc2ccccc2)n1` was tested. Which IC50 did it give?
Its IC50 is 98.5 µM.

How did the IC50 turn out when `CN(C)[C@@H]1C(=O)C(C(N)=O)=C(O)[C@@]2(O)C(=O)C3=C(O)c4c(O)ccc(Cl)c4[C@@H](O)[C@H]3C[C@@H]12` was run?
The IC50 was 0.579 µM.

For `CCCCOc1ccc(NC2=NC3(CCCCC3)N=C(N)N2)cc1`, which IC50 is on record?
The IC50 was 41 µM.

`CC(=O)OCC1=C(C(=O)O)N2C(=O)[C@@H](NC(=O)Cc3cccs3)[C@H]2SC1` was tested. Which IC50 did it give?
Its IC50 is 10.5 µM.

Which IC50 does the source give for `Oc1c(CN2CCCCC2)cc(Br)c2cccnc12` here?
The IC50 was 37.5 µM.

Which IC50 does the source give for `COc1ccc(OCC(O)CNc2ccc(Br)cc2)cc1` (centres undefined) here?
The IC50 was 102 µM.

`O=S1(=O)Nc2c(ccc3cccnc23)-c2ccccc21` was tested. Which IC50 did it give?
Its IC50 is 20.3 µM.

Which IC50 does the source give for `CC(=O)c1c(C)n([O-])c2ccccc2[n+]1=O` here?
The IC50 was 48.6 µM.

For `C=CCNc1ncnc2c1[nH]c1ccc(C)cc12`, which IC50 is on record?
Its IC50 is 41.7 µM.

With `CN1CCN(c2c(F)cc3c(=O)c(C(=O)O)cn4c3c2SCC4)CC1` as the compound, how does the IC50 read?
The IC50 was 1.11 µM.

Which IC50 does the source give for `NC1C2CN(c3nc4c(cc3F)c(=O)c(C(=O)O)cn4-c3ccc(F)cc3F)CC12` (centres undefined) here?
Its IC50 is 0.006 µM.
